# Measurements from ChEMBL document CHEMBL4145471, “New 1,5 and 2,5-disubstituted tetrazoles-dependent activity towards surface barrier of Candida albicans” (Eur J Med Chem, 2018).
# Tests used:
# Candida albicans [1] = assay: Antifungal activity against Candida albicans ATCC 90028 at 4 ug/ml after 18 hrs relative to control; format: functional
# In short: (§1)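 Planktonic broth microdilution per M27-A3 in MOPS-buffered RPMI 1640 (pH 7.0), final inoculum 1.8×10^3 cells/mL, compounds 0.0313–16 µg/mL from 1600 µg/mL stocks in ethanol or DMSO. Incubated at 35°C without agitation; OD405 read at 18 and 48 h. % inhibition was derived from test, sterility (no inoculum) and solvent growth-control wells. Amphotericin B at 0.5 µg/mL served as the 100% control.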
# Candida albicans [2] = assay: Antifungal activity against Candida albicans ATCC 90028 at 2 ug/ml after 18 hrs relative to control; format: functional; in short: as §1
# Candida albicans [3] = assay: Antifungal activity against Candida albicans ATCC 90028 at 0.25 ug/ml after 48 hrs relative to control; format: functional
# In short: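 Fluconazole (water stock, diluted in RPMI 1640) tested by CLSI M27-A3 broth microdilution against C. albicans ATCC 90028. Inoculum 1.8×10^3 cells/mL in RPMI 1640 buffered with MOPS, pH 7.0. Incubation at 35°C without agitation, read at 18 and 48 h. Growth by OD405 and visually; inhibition % calculated against solvent growth-control wells after subtracting sterility-control wells.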
# Candida albicans [4] = assay: Antifungal activity against Candida albicans ATCC 90028 at 0.125 ug/ml after 18 hrs relative to control; format: functional; in short: as §1
# Candida albicans [5] = assay: Antifungal activity against Candida albicans ATCC 90028 at 0.0625 ug/ml after 48 hrs relative to control; format: functional; in short: as §1
# Caco-2 = assay: Cytotoxicity against human Caco2 cells assessed as reduction in cell viability at 16 ug/ml after 18 hrs by XTT assay ralative to control; format: cell-based; settings: caco-2, 18 h
# In short: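 Caco-2 cells were exposed to compound at 256, 16 or 0.0313 µg/mL for 18 h, then given XTT reagent for 4–6 h. Absorbance was read at 475 nm with a 660 nm reference, and viability and toxicity were expressed as %. CC50 was taken as the concentration giving 50% viability loss. Means ± SD of three independent experiments, samples in duplicate.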
# Candida albicans [6] = assay: Synergistic antifungal activity against Candida albicans ATCC 90028 at 80 ug/ml after 48 hrs in presence of 40 ug/ml fluconazol by checkerboard assay relative to control; format: functional
# In short: (§2)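 Checkerboard in C. albicans ATCC 90028, inoculum prepared per CLSI M27-A3 in RPMI. Fluconazole serially diluted 80-1.25 µg/mL across the plate against the partner compound at 80-1.25 µg/mL final. Incubated 48 h at 35°C. Metabolic activity read by XTT reduction at 475 nm (660 nm reference), given as % of the untreated growth control.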
# Candida albicans [7] = assay: Synergistic antifungal activity against Candida albicans ATCC 90028 at 80 ug/ml after 48 hrs in presence of 1.25 ug/ml fluconazol by checkerboard assay relative to control; format: functional; in short: as §2
# Candida albicans [8] = assay: Synergistic antifungal activity against Candida albicans ATCC 90028 at 10 ug/ml after 48 hrs in presence of 5 ug/ml fluconazol by checkerboard assay relative to control; format: functional
# In short: (§3)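 Checkerboard per M27-A3 against ATCC 90028: fluconazole at 80–1.25 µg/mL horizontally and partner compound at 80–1.25 µg/mL vertically, 100 µL yeast inoculum per well, 35°C for 48 h. After 48 h, metabolic activity was measured by XTT reduction at 475 nm (660 nm reference) relative to untreated growth control. FIC index is the sum of the FICs; <1 was defined as synergism and >1 as antagonism.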
# Candida albicans [9] = assay: Synergistic antifungal activity against Candida albicans ATCC 90028 at 5 ug/ml after 48 hrs in presence of 40 ug/ml fluconazol by checkerboard assay relative to control; format: functional; in short: as §2
# Candida albicans [10] = assay: Synergistic antifungal activity against Candida albicans ATCC 90028 at 5 ug/ml after 48 hrs in presence of 10 ug/ml fluconazol by checkerboard assay relative to control; format: functional; in short: as §2
# Candida albicans [11] = assay: Synergistic antifungal activity against Candida albicans ATCC 90028 at 2.5 ug/ml after 48 hrs in presence of 20 ug/ml fluconazol by checkerboard assay relative to control; format: functional
# In short: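 Checkerboard microdilution (M27-A3) on C. albicans ATCC 90028 in RPMI 1640: fluconazole (80-1.25 µg/mL) crossed with tetrazole (80-1.25 µg/mL final), incubated at 35°C for 48 h. Growth by OD405 at 18 and 48 h, endpoint taken as 100% inhibition. FIC index = sum of the two agents' FICs; <1 synergism, >1 antagonism.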
# Candida albicans [12] = assay: Synergistic antifungal activity against Candida albicans ATCC 90028 at 1.25 ug/ml after 48 hrs in presence of 10 ug/ml fluconazol by checkerboard assay relative to control; format: functional; in short: as §3
# Candida albicans [13] = assay: Antifungal activity against Candida albicans ATCC 90028 assessed as inhibition of metabolic activity at 10 ug/ml after 48 hrs in presence of 20 ug/ml fluconazol by XTT assay relative to control; format: functional; settings: values are per cent of control
# In short: (§4)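 Checkerboard against strain ATCC 90028, inoculum per M27-A3: fluconazole 80-1.25 µg/mL on one axis, tetrazole 80-1.25 µg/mL on the other. Plates at 35°C for 48 h, then XTT metabolic reduction read at 475 nm (660 nm reference). Activity is the drop in mean absorbance against untreated growth control. FICs and their summed FIC index are taken at 50% reduction in metabolic activity.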
# Candida albicans [14] = assay: Antifungal activity against Candida albicans ATCC 90028 assessed as inhibition of metabolic activity at 10 ug/ml after 48 hrs in presence of 5 ug/ml fluconazol by XTT assay relative to control; format: functional; settings: values are per cent of control; in short: as §4
# Candida albicans [15] = assay: Antifungal activity against Candida albicans ATCC 90028 assessed as inhibition of metabolic activity at 5 ug/ml after 48 hrs in presence of 5 ug/ml fluconazol by XTT assay relative to control; format: functional; settings: ATCC 90028, 48 h, values are per cent of control; in short: as §4
# Candida albicans [16] = assay: Antifungal activity against Candida albicans ATCC 90028 after 48 hrs assessed as fluconazol MIC by XTT assay; format: functional; settings: ATCC 90028, 48 h; in short: as §4
# Candida albicans [17] = assay: Antifungal activity against Candida albicans ATCC 90028 assessed as metabolic activity at 40 ug/ml after 48 hrs in presence of 80 ug/ml fluconazol by XTT assay relative to control
# Candida albicans [18] = assay: Antifungal activity against Candida albicans ATCC 90028 assessed as metabolic activity at 10 ug/ml after 48 hrs in presence of 40 ug/ml fluconazol by XTT assay relative to control
# Candida albicans [19] = assay: Antifungal activity against Candida albicans ATCC 90028 assessed as metabolic activity at 40 ug/ml after 48 hrs in presence of 1.25 ug/ml fluconazol by XTT assay relative to control
SMILES,Activity (Candida albicans [1]),Activity (Candida albicans [2]),Activity (Candida albicans [3]),Activity (Candida albicans [4]),Activity (Candida albicans [5]),Activity (Caco-2),growth inhibition (GI) (Candida albicans [6]),growth inhibition (GI) (Candida albicans [7]),growth inhibition (GI) (Candida albicans [8]),growth inhibition (GI) (Candida albicans [9]),growth inhibition (GI) (Candida albicans [10]),growth inhibition (GI) (Candida albicans [11]),growth inhibition (GI) (Candida albicans [12]),residual activity (Candida albicans [13]),residual activity (Candida albicans [14]),residual activity at 5 µg/mL (Candida albicans [15]),MIC (Candida albicans [16]),Metabolic activity (Candida albicans [17]),Metabolic activity (Candida albicans [18]),Metabolic activity (Candida albicans [19])
CCOC(=O)CCn1nnc(-c2ccccc2)n1,99.96%,99.35%,98.7%,99.13%,99.12%,50.46%,99.34%,99.97%,98.97%,99.51%,99.57%,99.52%,99.65%,70.81%,100%,100%,1.25 µg/mL,55.99%,94.14%,66.6%
ClCCCn1nnnc1-c1ccccc1Cl,99.62%,97.4%,99.62%,100%,99.34%,25.49%,99.79%,100%,98.9%,99.25%,99.66%,99.53%,99.66%,87.4%,100%,100%,1.25 µg/mL,63.62%,100%,13.59%
Cc1ccc(-c2nnn(CCCN3CCOCC3)n2)cc1,99.75%,95.72%,98.68%,99.57%,99.03%,27.73%,99.21%,98.77%,98.12%,99.15%,98.8%,98.82%,99.59%,93.01%,100%,100%,10 µg/mL,66.33%,100%,40.06%
